The term Kd denotes a measure of binding affinity in units of concentration.

Chain of Keap1/Nrf2 (Q16236 whole entry, the tested form may be a part): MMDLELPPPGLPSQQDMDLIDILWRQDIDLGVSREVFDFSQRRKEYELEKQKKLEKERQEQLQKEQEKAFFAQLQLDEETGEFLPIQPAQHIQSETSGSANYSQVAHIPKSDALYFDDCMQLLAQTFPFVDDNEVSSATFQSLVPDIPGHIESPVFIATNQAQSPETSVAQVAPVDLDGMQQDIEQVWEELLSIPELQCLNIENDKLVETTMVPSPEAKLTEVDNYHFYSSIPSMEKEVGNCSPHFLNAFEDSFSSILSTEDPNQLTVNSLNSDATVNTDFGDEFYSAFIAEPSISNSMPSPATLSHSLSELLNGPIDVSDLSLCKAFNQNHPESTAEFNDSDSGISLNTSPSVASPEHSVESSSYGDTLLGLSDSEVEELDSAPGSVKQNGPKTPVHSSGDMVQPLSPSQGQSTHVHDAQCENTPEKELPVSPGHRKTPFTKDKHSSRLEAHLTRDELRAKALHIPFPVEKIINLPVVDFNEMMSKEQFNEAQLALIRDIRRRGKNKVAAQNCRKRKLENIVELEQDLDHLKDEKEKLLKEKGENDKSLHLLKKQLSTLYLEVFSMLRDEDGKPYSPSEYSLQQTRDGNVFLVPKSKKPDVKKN
Chain of Keap1/Nrf2 (Q14145 whole entry, the tested form may be a part): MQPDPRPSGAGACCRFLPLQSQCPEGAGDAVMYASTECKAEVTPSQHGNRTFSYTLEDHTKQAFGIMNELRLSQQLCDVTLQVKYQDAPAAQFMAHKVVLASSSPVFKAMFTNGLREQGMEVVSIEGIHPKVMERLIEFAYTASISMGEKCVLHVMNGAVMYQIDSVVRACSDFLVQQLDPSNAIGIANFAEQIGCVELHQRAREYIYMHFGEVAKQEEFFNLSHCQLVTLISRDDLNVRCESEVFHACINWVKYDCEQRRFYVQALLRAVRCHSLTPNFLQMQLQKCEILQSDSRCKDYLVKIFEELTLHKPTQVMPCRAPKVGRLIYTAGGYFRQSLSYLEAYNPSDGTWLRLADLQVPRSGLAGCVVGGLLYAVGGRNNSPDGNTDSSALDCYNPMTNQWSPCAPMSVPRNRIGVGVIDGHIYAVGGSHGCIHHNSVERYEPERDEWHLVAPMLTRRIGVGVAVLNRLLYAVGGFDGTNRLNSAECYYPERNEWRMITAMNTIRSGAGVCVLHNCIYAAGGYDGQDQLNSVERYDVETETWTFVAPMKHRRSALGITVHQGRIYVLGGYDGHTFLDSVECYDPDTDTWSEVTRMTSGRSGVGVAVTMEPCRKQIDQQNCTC

The assay has as its target Keap1/Nrf2 (Homo sapiens, UniProt Q14145). Briefly: Inhibition of Nrf2 peptide (KKKKAFFAQLQLDEETGEFL) binding to Keap1 Kelch domain (321 to 609 residues) (unknown origin) assessed as dissociation constant by surface plasmon resonance based inhibition in solution assay. The assay is classed as protein assay. Put shortly: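 Solution-competition SPR at 20 °C in HBS-P (10 mM HEPES, 150 mM NaCl, 0.05% Tween 20, 1.0 mM TCEP, pH 7.40), 10 µL/min. Nrf2 peptide amine-coupled to CM5 chip (400–600 RU). 25 nM Keap1 Kelch domain (aa321–609) preincubated with compound, injected; initial association slopes (5–15 s) vs compound-free controls give free Keap1. KD by nonlinear regression; mean ± SD of three measurements on distinct samples.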
(SPR reads the build-up and loss of mass on a sensor chip optically.)
Turning to `COC(=O)[C@H]1CSCc2ccccc2C(=O)OC[C@H](NC(=O)[C@@H]2CCCN2C(C)=O)C(=O)N1`, the dissociation constant Kd is more than 500 µM.

`CSC[C@@H](NC(=O)[C@@H](COC(=O)c1ccccc1)NC(=O)[C@@H]1CCCN1C(C)=O)C(=O)N(C)C`: the Kd turned out to be 406 µM.

For the molecule `COC(=O)[C@H]1CSCc2ccccc2C(=O)OC[C@@H](NC(=O)[C@H]2CCCN2C(C)=O)C(=O)N1`, the Kd is more than 500 µM.

As for `CC(=O)N1CCC[C@H]1C(=O)N[C@@H]1COC(=O)c2ccccc2CSC[C@H](C(N)=O)NC1=O`, the equilibrium dissociation constant (Kd) is more than 500 µM.

`CC(=O)N1CCC[C@H]1C(=O)N[C@@H]1CCOC(=O)c2ccccc2CSC[C@H](C(=O)N(C)C)NC1=O`: the dissociation constant (Kd) is more than 500 µM.

Take `CNC(=O)[C@H]1CSCc2ccccc2C(=O)OC[C@@H](NC(=O)[C@@H]2CCCN2C(C)=O)C(=O)N1`: the equilibrium dissociation constant (Kd) came to 209 µM.

Regarding `COC(=O)[C@H]1CSCc2ccccc2C(=O)OC[C@@H](NC(=O)[C@@H]2C[C@@H](O)CN2C(C)=O)C(=O)N1`, the Kd is 270 µM.

Turning to `CC(=O)N1CCC[C@H]1C(=O)N[C@@H]1COC(=O)c2ccccc2CSC[C@H](C(=O)N(C)C)NC(=O)CNC1=O`, the dissociation constant Kd is more than 500 µM.

Take `COC(=O)[C@@H]1CSCc2ccccc2C(=O)OC[C@H](NC(=O)[C@@H]2CCCN2C(C)=O)C(=O)N1`: the Kd was more than 500 µM.

Take `COC(=O)[C@@H]1CSCc2ccccc2C(=O)OC[C@@H](NC(=O)[C@@H]2CCCN2C(C)=O)C(=O)N1`: the dissociation constant Kd was more than 500 µM.

As to `COC(=O)[C@H]1CSCc2ccccc2C(=O)OC[C@@H](NC(=O)[C@@H]2CCCN2C(C)=O)C(=O)N1`, the Kd amounted to 237 µM.

As to `CCN(CC)C(=O)[C@H]1CSCc2ccccc2C(=O)OC[C@@H](NC(=O)[C@@H]2CCCN2C(C)=O)C(=O)N1`, the Kd was more than 500 µM.

These data come from ChEMBL document CHEMBL4706638, “Mining Natural Products for Macrocycles to Drug Difficult Targets” (J Med Chem, 2021).
